A selection: hits, their analogues and other compounds. The true share with any hit is near 2.7%.
Wee1 stabilizer = human Wee1 degradation inhibition, primary screen | actives 1.2% (n = 220,000) | P30291 | HeLa Luc-Wee1K328M stability, luciferase luminescence; 100% = proteasome inhibitor MG132 effect | reporter increase, % at 5 µM | AID 1321;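 active means activation above the mean of all tested compounds plus 3 SD, set per screening run, cut at about 8.8% in these data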;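 further: cells exposed to compound for 20 h before luminescence read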
Target sequence (P30291 whole entry K328M): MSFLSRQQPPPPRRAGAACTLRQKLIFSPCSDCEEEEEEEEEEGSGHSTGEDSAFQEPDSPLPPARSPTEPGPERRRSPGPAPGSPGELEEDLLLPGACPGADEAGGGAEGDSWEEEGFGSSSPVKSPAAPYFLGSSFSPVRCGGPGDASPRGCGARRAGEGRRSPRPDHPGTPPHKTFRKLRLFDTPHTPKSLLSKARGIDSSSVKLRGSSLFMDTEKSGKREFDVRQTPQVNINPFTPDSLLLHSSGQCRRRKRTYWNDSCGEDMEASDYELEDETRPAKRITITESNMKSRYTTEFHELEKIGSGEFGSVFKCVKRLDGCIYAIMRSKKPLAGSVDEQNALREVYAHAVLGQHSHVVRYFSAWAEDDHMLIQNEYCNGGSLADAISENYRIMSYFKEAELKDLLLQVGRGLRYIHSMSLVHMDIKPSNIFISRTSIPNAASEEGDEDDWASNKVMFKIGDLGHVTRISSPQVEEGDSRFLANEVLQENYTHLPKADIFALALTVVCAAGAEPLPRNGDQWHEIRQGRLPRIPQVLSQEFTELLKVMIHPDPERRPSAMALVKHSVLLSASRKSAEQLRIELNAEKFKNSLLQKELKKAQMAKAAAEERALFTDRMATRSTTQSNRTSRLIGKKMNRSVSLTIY
14-3-3 Bad PPI = disrupts binding of bovine 14-3-3 zeta to phospho-Bad peptide | P63103 | TR-FRET 14-3-3zeta/Dy647-pBad peptide displacement, 1 h | inhibition, % at 21.7 µM | actives 0.71% (n = 220,000) | AID 781;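 active means inhibition above about 70%, limit read from the data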
Mdm2 ligase inh = Mdm2 E3 ligase (human) inhibition; Q00987; cell-based MDM2 ubiquitination luciferase reporter, 2 h; 0 = plate control, 100 = twice control, blank-subtracted; signal enhancement, % at 5 µM; actives 0.11% (n = 210,000); AID 1230;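 active means signal enhancement of 30% or more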;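 further: luminescence tracks abundance of the self-degrading MDM2-luciferase fusion protein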
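Material: Stable MDM2–luciferase fusion reporter cells | Amount: 2000 cells seeded into each well | Dosing: One concentration, 5 µM, with 0.2% DMSO | Incubation: 4 h cell settling then 2 h compound exposure, 37 °C | Measured by: Luciferase luminescence | Read-out basis: % enhancement relative to plate controls after blank subtraction | Benchmarks: Control and blank well means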
TbHK1 inh = T. brucei hexokinase 1 inhibition | recombinant TbHK1, G6PDH-coupled NADH A340 | inhibition, % at 10 µM | actives 0.11% (n = 220,000) | AID 1430;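 active means inhibition of 50% or more in the single-dose primary screen; inactive means inhibition below 50%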
Hck-Nef inh = inhibitors of human Hck kinase activated by Nef; P08631; Recombinant Hck-YEEI plus Nef, Z-Lyte FRET kinase assay; inhibition, % at 20 µM; actives 0.68% (n = 220,000);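 active means Hck-Nef kinase inhibition above about 50%, limit read from the data; inactive means inhibition below that limit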
Hits are given with their value; n = inactive; x = no result shown.

SMILES | Wee1 stabilizer | 14-3-3 Bad PPI | Mdm2 ligase inh | TbHK1 inh | Hck-Nef inh
Fc1cccc(NCc2cn3ccccc3n2)c1 | n | n | n | n | n
O=C(O)CCC(=O)N1CCN(c2nc(-c3ccccc3Cl)c3cc(Br)ccc3n2)CC1 | n | n | n | n | n
Cc1cccn2c(=O)c3cc(C#N)c(=O)n(-c4c(C)n(C)n(-c5ccccc5)c4=O)c3nc12 | n | n | n | n | n
CCCn1c(SC(C)C(=O)O)nc2ccccc21 (stereo not given) | n | 83.2 | n | n | n
COc1ccccc1CNc1cc(C)ccc1C | 9.5 | n | n | n | n
CCc1nnc(NC(=O)CSc2nc(-c3ccccc3)cc(-c3ccc(OC)cc3)c2C#N)s1 | n | n | n | n | n
O=C(Cc1sc(Nc2ccccc2)nc1-c1ccccc1)NCc1ccccn1 | 9.1 | n | n | n | n
CN1CCN(C(=O)C2=C[C@@H](c3ccc(Br)cc3)C[C@@H](OCc3ccc(CO)cc3)O2)CC1 | 9.8 | n | x | n | n
CCC/C=N/NC(=O)c1ccc(F)cc1 | n | n | n | n | n
O=C(CNCC1CCCO1)N1CCN(S(=O)(=O)c2ccc3ccccc3c2)CC1 (stereo not given) | n | 73 | n | n | n
Cc1ccccc1NC(=O)Cn1c(CCC(=O)O)ccc1-c1cccs1 | n | n | n | n | n
CCOC(=O)N1CCC(N2CCN(S(=O)(=O)c3ccc4ccccc4c3)CC2)CC1 | n | 70 | n | n | n
CNC(=S)N=Nc1c(O)[nH]c2ccccc12 | n | n | n | n | n
Cc1cc(N2CCN(C(=O)c3ccco3)CC2)n2nc(-c3cccc(Cl)c3)cc2n1 | 9.2 | n | n | n | n
Clc1ccc(OCc2cn3ccccc3n2)c2ncccc12 | 9.9 | n | n | n | n
COc1ccc(N2C(=O)C(CC(=O)Nc3ccccc3)N(Cc3ccccn3)C2=S)cc1 (stereo not given) | 9.1 | n | n | n | n
C=CCc1cccc2cc(C(=O)Nc3ccccc3C(=O)O)c(=O)oc12 | n | n | n | n | n
COc1cc(C2C(C#N)=C(N)OC3=C2C(=O)CC(C)(C)C3)cc([N+](=O)[O-])c1O (stereo not given) | 9.7 | n | n | n | n
O=S(=O)(CC(O)COc1ccccc1Cl)c1ccccc1 (stereo not given) | n | n | n | n | n
COc1ccc(C(=O)NCCn2cc(SCC(N)=O)c3ccccc32)cc1 | n | n | n | n | n
O=C(Nc1ccccc1NC(=O)NC1CCCCC1)NC1CCCCC1 | n | n | n | n | n
N#Cc1nc(Cc2ccccc2)oc1NCCN1CCOCC1 | n | n | 32 | n | n
O=C(Nc1nc2ccccc2s1)c1ccc(OCC2CCCO2)cc1 (stereo not given) | n | n | n | n | n
O=C(C1CCC1)N1CCN(Cc2ccccc2)CC1 | n | n | n | n | n
CCc1cccc(CC)c1NC(=O)CSc1nnc(CCC(=O)O)c(=O)[nH]1 | 9.5 | n | n | n | n
SMILES | Wee1 stabilizer | 14-3-3 Bad PPI | Mdm2 ligase inh | TbHK1 inh | Hck-Nef inh
Brc1ccc2c(c1)OCCOCCOc1cc(Br)ccc1OCCOCCOCCO2 | n | n | n | n | n
C#CCOCCOCCOCCNc1nc(N2CCN(C(=O)C([C@@H](C)CC)n3cc(C(N)CC(C)C)nn3)CC2)nc(N2CCN(C(=O)[C@H](CCC(=O)O)n3cc(C(N)Cc4ccc(O)cc4)nn3)CC2)n1 (stereo not given in full) | 10.7 | n | x | n | n
COc1ccc(Cn2cnc([N+](=O)[O-])c2)cc1[N+](=O)[O-] | n | 98.5 | n | n | n
Cc1ccc(-n2nc(CN3CCOCC3)c(-c3ccccc3)c2N)c(C)c1 | n | n | n | n | n
COc1ccc(S(=O)(=O)N2CCCN(CC(=O)Nc3ccc4c(c3)OCO4)CC2)cc1 | n | n | n | n | n
CCOc1ccc(N(CC(=O)NCC2CCCO2)C(=O)CCC(=O)Nc2nccs2)cc1 (stereo not given) | n | n | n | n | n
CCOc1ccc(N2C(=O)C3ON(c4ccccc4)C(c4cccs4)C3C2=O)cc1 (stereo not given) | n | n | n | n | n
CCc1cc2cc3c(cc2nc1SCC(=O)Nc1cc(C)on1)OCO3 | n | 82 | n | n | n
O=C(COC(=O)COc1ccccc1[N+](=O)[O-])NC1CCCC1 | 10 | n | n | n | n
CCCCN(CC(=O)Nc1c(C)cccc1CC)C(=O)SCC | n | n | n | n | n
O=C1CC(c2ccc(O)c(O)c2)Oc2c1ccc(O)c2O (stereo not given) | x | n | n | n | n
CCOc1ccccc1NC(=O)Nc1ccc(CC#N)cc1 | 10 | n | n | n | n
Cc1cccc(Nc2nc(-c3c(C)nc4ccccn34)cs2)c1 | n | n | n | n | n
Cc1cc(N2CCOCC2)nc2cc(O)ccc12 | n | 80 | n | n | n
O=C(NN=C1CCCC1)c1n[nH]c2c1CCC2 | 10.6 | n | x | n | n
